Laboratory results published in ChEMBL document CHEMBL1138024, “Aryl urea analogs with broad-spectrum antibacterial activity” (Bioorg Med Chem Lett, 2004).
≈ marks a conversion by molar mass, not a printed value.

Experiments:
Type in all cases: functional
[1] = system: Enterococcus faecalis; assay: Minimum inhibitory concentration against Enterococcus faecalis ATCC 29212; value ranges from 6-12 uM
[2] = system: Staphylococcus aureus; assay: Minimum inhibitory concentration against Staphylococcus aureus ATCC 13709 (+4% BSA); value ranges from 25-50 uM
Procedure, shortened: (§1)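 Same microdilution MIC against S. aureus ATCC 13709, but with 4% bovine serum albumin in the wells. Compound in 0.5% DMSO in water, inoculum about 10³–10⁴ CFU/well, duplicates. Growth was read as A595 after 20–24 h at 37°C against a compound-free control. MIC is reported as the range between full inhibition and viable growth.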

[3] = system: Klebsiella pneumoniae; assay: Minimum inhibitory concentration against Klebsiella pneumoniae ATCC 13383; value ranges from 6-12 uM
[4] = system: Enterococcus faecium; assay: Minimum inhibitory concentration against Enterococcus faecium ATCC 6569
[5] = system: Pseudomonas aeruginosa; assay: Minimum inhibitory concentration against Pseudomonas aeruginosa ATCC 25416
[6] = system: Escherichia coli; assay: Minimum inhibitory concentration against Escherichia coli ATCC 25922; value ranges from 12-25 uM
[7] = system: Staphylococcus aureus; assay: Minimum inhibitory concentration against Staphylococcus aureus ATCC 13709; value ranges from 3-6 uM
[8] = system: Proteus vulgaris; assay: Minimum inhibitory concentration against Proteus vulgaris ATCC 8427; value ranges from 12-25 uM
[9] = system: Streptococcus pyogenes; assay: Minimum inhibitory concentration against Streptococcus pyogenes ATCC 49399; value ranges from 6-12 uM
[10] = system: Staphylococcus aureus; assay: In vitro antibacterial activity against Staphylococcus aureus; value ranges from 3-6 uM
[11] = system: Staphylococcus aureus; assay: In vitro antibacterial activity against Staphylococcus aureus; value ranges from 12-25 uM
[12] = system: Staphylococcus aureus; assay: In vitro antibacterial activity against Staphylococcus aureus
[13] = system: Huh-7; assay: Cytotoxic concentration against Huh7 cells at 48 hours in MTT assay; conditions: Homo sapiens, Huh-7, 48 h
[14] = system: Enterococcus faecalis; assay: Minimum inhibitory concentration against Enterococcus faecalis ATCC 29212; value ranges from 3-6 uM
[15] = system: Mus musculus; assay: In vivo antibacterial activity (Staphylococcus aureus) in a lethal murine model at a dose of 18.8 mg/kg; activity expressed as no. of mice alive/total tested; 6/10
[16] = system: Streptococcus pyogenes; assay: Minimum inhibitory concentration against Streptococcus pyogenes ATCC 49399; value ranges from 3-6 uM
[17] = system: Mus musculus; assay: In vivo antibacterial activity (Staphylococcus aureus) in a lethal murine model at a dose of 37.6 mg/kg; activity expressed as no. of mice alive/total tested; 6/10
[18] = system: Mus musculus; assay: In vivo antibacterial activity (Staphylococcus aureus) in a lethal murine model at a dose of 150 mg/kg; activity expressed as no. of mice alive/total tested; 4/10
[19] = system: Mus musculus; assay: In vivo antibacterial activity (Staphylococcus aureus) in a lethal murine model at a dose of 4.6 mg/kg; activity expressed as no. of mice alive/total tested; 3/10
[20] = system: Mus musculus; assay: In vivo antibacterial activity (Staphylococcus aureus) in a lethal murine model at a dose of 9.4 mg/kg; activity expressed as no. of mice alive/total tested; 4/10
[21] = system: Staphylococcus aureus; assay: In vitro antibacterial activity against Staphylococcus aureus; value ranges from 6-12 uM
[22] = system: Mus musculus; assay: In vivo antibacterial activity (Staphylococcus aureus) in a lethal murine model at a dose of 75 mg/kg; activity expressed as no. of mice alive/total tested; 7/10
[23] = system: Klebsiella pneumoniae; assay: Minimum inhibitory concentration against Klebsiella pneumoniae ATCC 13383; value ranges from 3-6 uM
[24] = system: Staphylococcus aureus; assay: Minimum inhibitory concentration against Staphylococcus aureus ATCC 13709 (+4% BSA); value ranges from 50-100 uM; procedure, shortened: as §1
[25] = system: Escherichia coli; assay: Minimum inhibitory concentration against Escherichia coli ATCC 25922; value ranges from 6-12 uM
[26] = system: Enterococcus faecium; assay: Minimum inhibitory concentration against Enterococcus faecium ATCC 6569; value ranges from 3-6 uM
[27] = system: Staphylococcus aureus; assay: In vitro antibacterial activity against Staphylococcus aureus; value ranges from 50-100 uM
[28] = system: Staphylococcus aureus; assay: In vitro antibacterial activity against Staphylococcus aureus; value ranges from 25-50 uM
[29] = system: Mus musculus; assay: In vivo antibacterial activity (Staphylococcus aureus) in a lethal murine model at a dose of 9.4 mg/kg; activity expressed as no. of mice alive/total tested; 2/10
[30] = system: Enterococcus faecalis; assay: Minimum inhibitory concentration against Enterococcus faecalis ATCC 29212
[31] = system: Mus musculus; assay: In vivo antibacterial activity (Staphylococcus aureus) in a lethal murine model at a dose of 75 mg/kg; activity expressed as no. of mice alive/total tested; 3/10
[32] = system: Mus musculus; assay: In vivo antibacterial activity (Staphylococcus aureus) in a lethal murine model at a dose of 37.6 mg/kg; activity expressed as no. of mice alive/total tested; 3/10
[33] = system: Huh-7; assay: Cytotoxic concentration against Huh7 cells at 48 hours in MTT assay; value ranges from 25-50 uM; conditions: Homo sapiens, Huh-7, 48 h
[34] = system: Mus musculus; assay: In vivo antibacterial activity (Staphylococcus aureus) in a lethal murine model at a dose of 18.8 mg/kg; activity expressed as no. of mice alive/total tested; 4/10
[35] = system: Staphylococcus aureus; assay: Minimum inhibitory concentration against Staphylococcus aureus ATCC 13709 (+4% BSA); value ranges from 12-25 uM; procedure, shortened: as §1
[36] = system: Mus musculus; assay: In vivo antibacterial activity (Staphylococcus aureus) in a lethal murine model at a dose of 4.6 mg/kg; activity expressed as no. of mice alive/total tested; 0/10
[37] = system: Mus musculus; assay: In vivo antibacterial activity (Staphylococcus aureus) in a lethal murine model at a dose of 2 mg/kg; activity expressed as no. of mice alive/total tested; 10/10
[38] = system: Huh-7; assay: Cytotoxic concentration against Huh7 cells at 48 hours in MTT assay; value ranges from 50-100 uM; conditions: Homo sapiens, Huh-7, 48 h
[39] = system: Enterococcus faecium; assay: Minimum inhibitory concentration against Enterococcus faecium ATCC 6569; value ranges from 6-12 uM

## O=C(NCCCNCc1cc(Br)cc(Br)c1)Nc1ccc(C(F)(F)F)cc1
[1]
  MIC: 12 µM (≈ 6.11 µg/mL)
[2]
  MIC: 50 µM (≈ 25.5 µg/mL)
[3]
  MIC: 12 µM (≈ 6.11 µg/mL)
[4]
  MIC: > 100 µM
[5]
  MIC: > 100 µM
[6]
  MIC: 25 µM (≈ 12.7 µg/mL)
[7]
  MIC: 6 µM (≈ 3.05 µg/mL)
[8]
  MIC: 25 µM (≈ 12.7 µg/mL)
[9]
  MIC: 12 µM (≈ 6.11 µg/mL)
[10]
  MIC: 6 µM (≈ 3.05 µg/mL)

## S=C(NCCCNCc1cc(Br)cc(Br)c1)Nc1ccc(Br)cc1
[11]
  MIC: 25 µM (≈ 13.4 µg/mL)

## O=C(NCCCNCc1ccc(OC(F)(F)F)cc1)Nc1ccc(C(F)(F)F)cc1
[10]
  MIC: 6 µM (≈ 2.61 µg/mL)

## O=C(NCCCNCCCOc1ccc(Br)cc1Br)Nc1ccc(C(F)(F)F)cc1
[10]
  MIC: 6 µM (≈ 3.32 µg/mL)

## O=C(NCCCNCc1cc(Br)cc(Br)c1O)Nc1ccc(C(F)(F)F)cc1
[12]
  MIC: > 100 µM

## O=C(NCCCNCc1ccccc1OC(F)(F)F)Nc1ccc(C(F)(F)F)cc1
[11]
  MIC: 25 µM (≈ 10.9 µg/mL)

## CN(CCCNC(=O)Nc1ccc(C(F)(F)F)cc1)CCCOc1ccc(Br)cc1Br
[13]
  CC50: > 100 µM
[14]
  MIC: 6 µM (≈ 3.4 µg/mL)
[15]
  No. of animals alive: 6
[16]
  MIC: 6 µM (≈ 3.4 µg/mL)
[2]
  MIC: 50 µM (≈ 28.4 µg/mL)
[17]
  No. of animals alive: 6
[18]
  No. of animals alive: 4
[19]
  No. of animals alive: 3
[4]
  MIC: > 100 µM
[20]
  No. of animals alive: 4
[21]
  MIC: 12 µM (≈ 6.81 µg/mL)
[5]
  MIC: > 100 µM
[6]
  MIC: 25 µM (≈ 14.2 µg/mL)
[7]
  MIC: 6 µM (≈ 3.4 µg/mL)
[8]
  MIC: 25 µM (≈ 14.2 µg/mL)
[22]
  No. of animals alive: 7
[23]
  MIC: 6 µM (≈ 3.4 µg/mL)

## CC(C)(C)c1ccc(CNCCCNC(=O)Nc2ccc(C(F)(F)F)cc2)cc1
[24]
  MIC: 100 µM (≈ 40.7 µg/mL)
[1]
  MIC: 12 µM (≈ 4.89 µg/mL)
[16]
  MIC: 6 µM (≈ 2.44 µg/mL)
[25]
  MIC: 12 µM (≈ 4.89 µg/mL)
[5]
  MIC: > 100 µM
[7]
  MIC: 6 µM (≈ 2.44 µg/mL)
[26]
  MIC: 6 µM (≈ 2.44 µg/mL)
[8]
  MIC: 25 µM (≈ 10.2 µg/mL)
[10]
  MIC: 6 µM (≈ 2.44 µg/mL)
[23]
  MIC: 6 µM (≈ 2.44 µg/mL)

## COc1cc(CNCCCNC(=O)Nc2ccc(C(F)(F)F)cc2)cc(OC)c1
[27]
  MIC: 100 µM (≈ 41.1 µg/mL)

## COc1ccc(N/C(S)=N/CCCNCc2cc(Br)cc(Br)c2)cc1
[28]
  MIC: 50 µM (≈ 24.4 µg/mL)

## O=C(NCCCNCc1cc(Br)cc(Br)c1)Nc1ccc(Cl)c(Cl)c1
[10]
  MIC: 6 µM (≈ 3.06 µg/mL)

## S=C(NCCCNCc1cc(Br)cc(Br)c1)Nc1cccc(Br)c1
[21]
  MIC: 12 µM (≈ 6.43 µg/mL)

## CN(C)c1ccc(CNCCCNC(=O)Nc2ccc(C(F)(F)F)cc2)cc1
[11]
  MIC: 25 µM (≈ 9.86 µg/mL)

## O=C(NCCCNCc1cc(Br)cc(Br)c1)Nc1ccc(Cl)cc1
[21]
  MIC: 12 µM (≈ 5.71 µg/mL)

## O=C(NCCCNCc1ccc(-c2ccccc2)cc1)Nc1ccc(C(F)(F)F)cc1
[29]
  No. of animals alive: 2
[16]
  MIC: 6 µM (≈ 2.56 µg/mL)
[25]
  MIC: 12 µM (≈ 5.13 µg/mL)
[30]
  MIC: > 100 µM
[31]
  No. of animals alive: 3
[3]
  MIC: 12 µM (≈ 5.13 µg/mL)
[4]
  MIC: > 100 µM
[32]
  No. of animals alive: 3
[5]
  MIC: > 100 µM
[7]
  MIC: 6 µM (≈ 2.56 µg/mL)
[8]
  MIC: 25 µM (≈ 10.7 µg/mL)
[33]
  CC50: 50 µM
[34]
  No. of animals alive: 4
[10]
  MIC: 6 µM (≈ 2.56 µg/mL)
[35]
  MIC: 25 µM (≈ 10.7 µg/mL)
[36]
  No. of animals alive: 0

## COc1ccccc1/N=C(\S)NCCCNCc1cc(Br)cc(Br)c1
[12]
  MIC: > 100 µM

## Fc1cccc(N/C(S)=N/CCCNCc2cc(Br)cc(Br)c2)c1
[11]
  MIC: 25 µM (≈ 11.9 µg/mL)

## CN[C@H](CC(C)C)C(=O)N[C@H]1C(=O)N[C@@H](CC(N)=O)C(=O)N[C@H]2C(=O)N[C@H]3C(=O)N[C@H](C(=O)N[C@H](C(=O)O)c4cc(O)cc(O)c4-c4cc3ccc4O)[C@H](O)c3ccc(c(Cl)c3)Oc3cc2cc(c3O[C@@H]2O[C@H](CO)[C@@H](O)[C@H](O)[C@H]2O[C@H]2C[C@](C)(N)[C@H](O)[C@H](C)O2)Oc2ccc(cc2Cl)[C@H]1O [VANCOMYCIN]
[37]
  No. of animals alive: 10

## COc1cccc(N/C(S)=N/CCCNCc2cc(Br)cc(Br)c2)c1
[28]
  MIC: 50 µM (≈ 24.4 µg/mL)

## CCOc1c(Br)cc(Br)cc1CNCCCNC(=O)Nc1ccc(C(F)(F)F)cc1
[1]
  MIC: 12 µM (≈ 6.64 µg/mL)
[16]
  MIC: 6 µM (≈ 3.32 µg/mL)
[2]
  MIC: 50 µM (≈ 27.7 µg/mL)
[38]
  CC50: 100 µM
[39]
  MIC: 12 µM (≈ 6.64 µg/mL)
[5]
  MIC: > 100 µM
[6]
  MIC: 25 µM (≈ 13.8 µg/mL)
[7]
  MIC: 6 µM (≈ 3.32 µg/mL)
[8]
  MIC: 25 µM (≈ 13.8 µg/mL)
[10]
  MIC: 6 µM (≈ 3.32 µg/mL)
[23]
  MIC: 6 µM (≈ 3.32 µg/mL)

## Cc1ccc(N/C(S)=N/CCCNCc2cc(Br)cc(Br)c2)cc1
[11]
  MIC: 25 µM (≈ 11.8 µg/mL)

## FC(F)(F)c1ccc(N/C(S)=N/CCCNCc2cc(Br)cc(Br)c2)cc1
[21]
  MIC: 12 µM (≈ 6.3 µg/mL)

## O=C(NCCCNCc1cccc(-c2ccccc2)c1)Nc1ccc(C(F)(F)F)cc1
[21]
  MIC: 12 µM (≈ 5.13 µg/mL)

## O=C(NCCCNCc1cc(Br)cc(Br)c1)Nc1cccc(C(F)(F)F)c1
[21]
  MIC: 12 µM (≈ 6.11 µg/mL)
